Hits are enriched below; roughly 0.9% of the tested compounds scored in any of these assays.
MDM2 E3 inh = blocks human Mdm2 ubiquitin ligase activity. cell-based MDM2 ubiquitination luciferase reporter, 2 h; 0 = plate control, 100 = twice control, blank-subtracted. signal enhancement, % at 5 µM. 0.11% of 210,000 active. AID 1230;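 active = signal enhancement of 30% or more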;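 note: luminescence tracks abundance of the self-degrading MDM2-luciferase fusion protein; higher signal means inhibition of MDM2 E3 ligase activity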
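system = mammalian cells stably expressing self-ubiquitinating, self-degrading MDM2 E3–luciferase fusion | quantity = 2000 cells per well seeded | incubation = 4 h cell settling then 2 h compound exposure, 37 °C | signal = SteadyLite luminescence, 15 min reagent step | benchmarks = plate control and blank wells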
S1P3 antag = S1P3 (human) receptor antagonism; Q99500; inhibition, % at 4.98 µM; 0.27% of 170,000 active; CHO S1P3 NFAT-BLA reporter, FRET fluorescence, antagonist mode;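 active = inhibition above the plate cutoff, the mean inhibition of test wells on that plate plus 3 SD, cut at about 28% in these data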;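 note: cells challenged with S1P at its EC80 of 0.8 µM; blue over green emission ratio from cleaved BLA substrate after 4 h stimulation; 0% = S1P-stimulated wells and 100% = unstimulated DMSO-only wells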
Biofilm kill mix = mixtures killing C. albicans biofilm; 0.02% of 120,000 active; C. albicans biofilm persisters + clotrimazole, fluorescence viability; primary screen in compound mixtures of four per well; inhibition, % at 7.6 µM;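 active = inhibition above 30.3% in the primary screen of four-compound pools, then above 30% when the compound was retested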;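 note: compounds exposed to preformed 24 h biofilms for 48 h; 0% = untreated biofilm control and 100% = clotrimazole plus chlorhexidine kill blank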
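Test system: C. albicans biofilms. Buffer or medium: RPMI/MOPS medium, pH 7.0. Timing: 48 h compound exposure at 37 °C. Technique: Alamar Blue fluorescence. Evaluation: percent inhibition of biofilm viability.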
S1P4 antag = human S1P4 receptor antagonism | inhibition, % at 4.98 µM | 0.26% of 220,000 active | O95977 | AID 1510 | S1P4-expressing cells, antagonist mode, reporter read-out; in the data active = inhibition above about 29%;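 note: 0% = wells stimulated with agonist and 100% = vehicle wells without agonist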
S1P4 ag = agonists of human S1P4 receptor; S1P4-expressing cell line, agonist reporter assay; activation, % at 4.98 µM; 0.35% of 220,000 active; in the data active = activation above about 11%;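 note: 0% = DMSO vehicle and 100% = reference agonist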
S1P4 ag conf = confirmation of human S1P4 receptor agonists; shares compounds with S1P4 ag; S1P4 agonist cell-based reporter assay; activation, % at 4.98 µM; 7% of 740 active; in the data active = activation above about 12%;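 note: 0% = vehicle and 100% = full reference agonist response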
S1P1 agonist = counter-screen for S1P4 agonists: agonists of human S1P1 | shares compounds with S1P4 ag | S1P1 agonist cell-based assay, activation | activation, % at 4.98 µM | 4% of 740 active; in the data active = activation above about 21%;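 note: 0% = vehicle wells and 100% = reference agonist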
Target sequence (P21453 whole entry, looked up): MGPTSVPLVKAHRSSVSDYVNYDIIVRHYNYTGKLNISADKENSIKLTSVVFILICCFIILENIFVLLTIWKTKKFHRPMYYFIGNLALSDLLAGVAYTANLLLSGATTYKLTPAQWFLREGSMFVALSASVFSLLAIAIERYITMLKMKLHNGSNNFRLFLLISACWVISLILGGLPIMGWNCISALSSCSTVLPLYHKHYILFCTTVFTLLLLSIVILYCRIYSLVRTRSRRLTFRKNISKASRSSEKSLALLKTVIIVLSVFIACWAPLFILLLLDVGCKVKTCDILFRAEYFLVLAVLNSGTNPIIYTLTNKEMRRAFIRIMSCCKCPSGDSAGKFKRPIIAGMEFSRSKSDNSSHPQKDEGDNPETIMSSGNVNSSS
* = called active by the depositor; . = no result given.

SMILES	MDM2 E3 inh	S1P3 antag	Biofilm kill mix	S1P4 antag	S1P4 ag	S1P4 ag conf	S1P1 agonist
N#C[C@H]1[C@H](c2ccccc2)[C@](C#N)(C(=O)c2ccccc2)[C@@H]2C=Cc3ccccc3N21	-3.1	.	.	-1.4	1.9	.	.
Cc1ccc(NC(=O)COC(=O)CN2C(=O)COc3ccccc32)cc1	0.7	.	.	-14.8	28.8*	-1.9	3.1
COc1ccc(/C=N/n2c(C)cc(C)c(C(N)=O)c2=O)cc1	4.1	.	.	-9.8	-1.4	.	.
Cc1ccccc1CC1(CO)CCCN(C(=O)c2cc(Cl)ccc2F)C1 (centres undefined)	.	-1.1	8.5	3.7	26.4*	-2.4	3.4
Cn1c(CNC(=O)OC(C)(C)C)nnc1SCc1c(Cl)cccc1Cl	-15.1	6.2	2.3	-5.0	55.8*	-2.0	-10.8
CC(=O)c1ccc(NC(=O)CSc2nc(N)c3cc4c(nc3n2)CCCC4)cc1	7.5	-19.7	11.5	-13.9	0.6	.	.
Cc1cc(S(=O)(=O)N2CCN=C2c2ccccc2)c(C)cc1Cl	8.0	7.0	12.3	-22.0	0.1	.	.
Cc1nn(-c2ccccc2)c(Cl)c1/C=N/NS(=O)(=O)c1ccc(Br)cc1	-7.4	-13.1	14.1	2.3	51.5*	-2.5	-6.2
O=C(CSc1nc2ncc(Br)cc2[nH]1)Nc1ccc2c(c1)OCO2	-1.3	-14.8	.	-1.1	28.9*	-1.1	-0.4
C=CCOC(=O)c1[nH]c2c(c1C)C(=O)CC(c1cc(OC)c(OC)c(OC)c1)C2 (centres undefined)	-9.0	0.1	.	-6.0	1.1	.	.
COc1cc(/C=N\Nc2nc3ccccc3[nH]2)cc(OC)c1OC	-15.7	.	.	3.8	-0.5	.	.
CCOc1ccc(NC(=O)C(Cc2ccccc2)NC(=O)C2CCCCC2)cc1 (centres undefined)	9.4	0.6	10.8	-12.2	1.0	.	.
O=C1CCC/C(=N\NC(=O)c2ccc(COc3cccc4cccnc34)cc2)C1	-6.4	7.9	14.9	-10.6	-1.5	.	.
CC[C@@H]1CC=C[C@H]2[C@H]1C(=O)N(Cc1ccccc1)[C@H]2c1cc(C)ccc1F	-7.5	.	15.6	.	.	.	.
COC(=O)CCCNc1ncccc1[N+](=O)[O-]	3.6	5.2	3.6	-16.1	48.0*	-2.3	-4.1
OC1CCCN(Cc2c3ccccc3cc3ccccc23)C1 (centres undefined)	-10.6	.	.	-10.9	14.8*	-0.2	2.6
Cc1onc(C(=O)N2CCOCC2)c1[N+](=O)[O-]	-26.2	-4.4	10.9	4.2	19.4*	-2.8	2.7
Cc1c(NC(=O)Cn2ccc([N+](=O)[O-])n2)c(=O)n(-c2ccccc2)n1C	-9.7	.	.	-3.7	25.0*	-0.6	-4.4
Fc1ccc(-c2nnc3ccccn23)cc1	4.3	-5.4	13.3	1.2	29.3*	-2.0	1.9
Cc1ccccc1NS(=O)(=O)c1ccc(F)cc1	-7.6	-13.4	.	-21.4	0.8	.	.
CC/C(O)=C1\C(=O)CCCC1=NCc1nc2ccccc2[nH]1	-3.7	8.0	13.1	-9.8	208.8*	-2.5	0.5
CC(C)C[C@H](NC(=O)c1nc[nH]c1C(=O)NCc1ccccc1)C(=O)OCc1ccccc1	.	-11.1	15.6	-21.0	20.5*	25.9*	0.0
CN1CCN(Cc2c(O)ccc3cc(Br)ccc23)CC1	5.7	-10.4	5.5	-2.9	32.1*	-2.6	-4.8
Nn1cc(-c2ccccc2)nc1SCC(=O)NCC(F)(F)F	-17.6	-5.2	14.1	-12.2	14.0*	-1.4	-1.9
O=[N+]([O-])c1ccccc1N/N=C/c1cccc(O)c1O	.	-4.5	19.0	-10.4	12.7*	-2.6	1.7
SMILES	MDM2 E3 inh	S1P3 antag	Biofilm kill mix	S1P4 antag	S1P4 ag	S1P4 ag conf	S1P1 agonist
CC1(C)CC2(CCO1)C(Nc1ccccc1)=NC(=S)N2CC(N)=O (centres undefined)	-3.7	0.1	17.0	-13.2	-0.6	.	.
Cc1ccc(Nc2nnc(SCC(=O)NCCN3C(=O)CSC3=O)s2)cc1	-14.8	-4.1	2.5	-15.1	-2.5	.	.
CCOCCN(C(=O)COC)c1cccc(OC)c1	-9.9	.	.	-21.5	26.4*	-1.2	-1.9
O=C(CN1CCN(C/C=C/c2ccccc2)CC1)NC(=O)NC1CCCCC1	-14.1	-11.9	24.9	-18.0	2.0	.	.
CC1=C(C(=O)NC(C)c2ccccc2)C2(CCC(C)CC2)OC1=O (centres undefined)	.	-7.5	24.6	0.4	0.1	.	.
N#C/C(=C(/O)c1ccco1)c1nc2ccccc2s1	-3.2	-20.5	22.4	0.7	1.5	.	.
C/C(=N\NC(=O)CC#N)c1cc2ccc(O)cc2oc1=O	-3.6	-46.4	8.6	-54.4	56.8*	-1.4	-1.0
